Reference: article PMC8966054 (Bioorganic & medicinal chemistry letters, 2022)

Columns and labels:
[1] = Human plasma protein binding; type: in vitro ADME; settings: fraction unbound
[2] = Mouse liver microsome stability / intrinsic clearance; type: in vitro ADME; settings: for CLint scaled: mouse, liver microsomes
6-OHDA mouse model = 6-OHDA mouse model ref 13; cited from earlier work
Metabolite ID study = type: in vitro ADME
[3] = Human liver microsome stability / intrinsic clearance; type: in vitro ADME; settings: for CLint scaled: human, liver microsomes
[4] = system: other dopamine receptors (D1-3,5); assay: Binding at other dopamine receptors; parameters: species or system human
How it was run: (§1)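 Ki from competitive inhibition of radioligand binding in membranes from HEK293 cells stably expressing the human receptor. [3H]N-methylspiperone was used for D2R, D3R and D4R, and [3H]SCH23390 for D1R and D5R.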

hD4R = target: T1, hD4R (Homo sapiens, UniProt P21917); assay: D4R competitive radioligand binding
T1 sequence (P21917 1-419): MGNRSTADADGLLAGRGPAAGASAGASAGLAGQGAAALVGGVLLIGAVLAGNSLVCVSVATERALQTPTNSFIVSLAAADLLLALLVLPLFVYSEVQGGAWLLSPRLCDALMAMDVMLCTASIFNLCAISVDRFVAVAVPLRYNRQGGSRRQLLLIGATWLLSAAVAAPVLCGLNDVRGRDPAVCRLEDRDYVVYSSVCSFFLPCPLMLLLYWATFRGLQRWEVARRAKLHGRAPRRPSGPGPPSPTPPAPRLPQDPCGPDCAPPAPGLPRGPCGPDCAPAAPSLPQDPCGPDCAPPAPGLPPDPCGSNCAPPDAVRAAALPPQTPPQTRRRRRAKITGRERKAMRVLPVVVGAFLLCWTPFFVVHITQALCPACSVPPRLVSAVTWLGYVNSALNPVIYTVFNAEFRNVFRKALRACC
How it was run: as §1

In vivo rat cassette PK = settings: iv, 0.25 mg/kg
Mouse plasma stability = type: in vitro ADME

Row | CLint scaled [2] | CLint scaled [3] | SMILES | further results
1 | 2130 mL/min/kg |  | COc1ccc(CN2CCO[C@H](COc3ccccc3)C2)cc1F [Compound 1, reference compound] | Plasma Protein Binding (%fu) hPPB [1]: 3.1 %fu; Mouse liver microsome stability [2]: highly unstable; Dyskinesia AIM (abnormal involuntary movement) scores (6-OHDA mouse model): dose-dependent reduction; Major metabolic liability (metabolite ID) (Metabolite ID study): N-dealkylation; Human liver microsome stability [3]: highly unstable
2 |  |  | COc1ccc(CN2CCC[C@H](OCc3cccc(F)c3)C2)cc1F [Compound 8a] | Selectivity against the other dopamine receptors [4]: selective
3 | 1260 mL/min/kg | 272 mL/min/kg | COc1ccc(CN2CCC[C@H](OCc3ccc(F)c(F)c3)C2)cc1F [Compound 8b] | 
4 |  |  | COc1ccc(CN2CCC[C@@H](OCc3ccc(F)c(C)c3)C2)cc1F [Compound 8d] | Fold less active, (R)-enantiomer vs (S)-enantiomer at D4 (hD4R): 15 fold
5 | 1400 mL/min/kg | 689 mL/min/kg | Fc1ccc(CO[C@H]2CCCN(Cc3cn4ccccc4n3)C2)cc1F [Compound 8i] | 
6 |  |  | Fc1cccc(CO[C@H]2CCCN(Cc3ncn4ccccc34)C2)c1 [Compound 8n] | D4 activity (hD4R): much less active or inactive
7 | 5370 mL/min/kg | 622 mL/min/kg | Fc1ccc(CO[C@H]2CCCN(Cc3ncn4ccccc34)C2)cc1F [Compound 8o] | 
8 |  |  | FC(F)(F)Oc1cccc(CO[C@H]2CCCN(Cc3ncc4ccccn34)C2)c1 [Compound 8q] | D4 activity (hD4R): much less active or inactive
9 |  |  | Cc1cccc(CO[C@H]2CCCN(Cc3ncc4ccccn34)C2)n1 [Compound 8r] | D4 activity (hD4R): much less active or inactive
10 | 380 mL/min/kg | < 23.1 mL/min/kg | Fc1cccc(COC2CCN(Cc3cn4ccccc4n3)CC2)c1 [Compound 9a] | Mouse liver microsome stability [2]: modestly stable; Fold improvement of D4 activity vs 3-O-derivative (hD4R): 10 fold; Human liver microsome stability [3]: stable
11 | 158 mL/min/kg | < 20 mL/min/kg | Fc1ccc(COC2CCN(Cc3cn4ccccc4n3)CC2)cc1F [Compound 9b] | Mouse liver microsome stability [2]: modestly stable; clearance (In vivo rat cassette PK): 116 mL/min/kg; Human liver microsome stability [3]: stable
12 | 310 mL/min/kg | 44.6 mL/min/kg | FC(F)(F)c1cccc(COC2CCN(Cc3cn4ccccc4n3)CC2)c1 [Compound 9c] | 
13 | 96.8 mL/min/kg | 44.1 mL/min/kg | Fc1cc(COC2CCN(Cc3cn4ccccc4n3)CC2)ccc1Cl [Compound 9d] | clearance (In vivo rat cassette PK): 134 mL/min/kg
14 | 917 mL/min/kg | 212 mL/min/kg | Fc1cc(COC2CCN(Cc3ncc4ccccn34)CC2)ccc1Cl [Compound 9e] | Mouse liver microsome stability [2]: not as stable; Human liver microsome stability [3]: not as stable
15 | 1260 mL/min/kg | 340 mL/min/kg | Fc1cccc(COC2CCN(Cc3ncn4ccccc34)CC2)c1 [Compound 9h] | Mouse liver microsome stability [2]: not as stable; Human liver microsome stability [3]: not as stable
16 | 272 mL/min/kg | 85.3 mL/min/kg | Cc1nc(CN2CCC(OCc3cccc(C(F)(F)F)c3)CC2)c2ccccn12 [Compound 9i] | 
17 | 140 mL/min/kg | 114 mL/min/kg | Cc1nc(CN2CCC(OCc3ccc(Cl)c(F)c3)CC2)c2ccccn12 [Compound 9j] | 
18 | 90.4 mL/min/kg | 48.3 mL/min/kg | Fc1cc(COC2CCN(Cc3ccc4[nH]cnc4c3)CC2)ccc1Cl [Compound 9l] | clearance (In vivo rat cassette PK): 199 mL/min/kg
19 | 76.4 mL/min/kg | 32.9 mL/min/kg | FC(F)(F)c1cccc(COC2CCN(Cc3ccc4[nH]cnc4c3)CC2)c1 [Compound 9m] | 
20 | 93.9 mL/min/kg | < 20 mL/min/kg | Fc1ccc(COC2CCN(Cc3ccc4[nH]cnc4c3)CC2)cc1F [Compound 9n] | clearance (In vivo rat cassette PK): 235 mL/min/kg
21 | 85.2 mL/min/kg | 63.3 mL/min/kg | Cn1cnc2cc(CN3CCC(OCc4cccc(C(F)(F)F)c4)CC3)ccc21 [Compound 9p] | clearance (In vivo rat cassette PK): 107 mL/min/kg
22 | 104 mL/min/kg |  | Cn1ncc2cc(CN3CCC(OCc4ccc(F)c(F)c4)CC3)ccc21 [Compound 9u] | clearance (In vivo rat cassette PK): 140 mL/min/kg
23 | 85.3 mL/min/kg | 42.7 mL/min/kg | Cn1ncc2cc(CN3CCC(OCc4ccc(Cl)c(F)c4)CC3)ccc21 [Compound 9v] | 
24 | 85.2 mL/min/kg | 63.3 mL/min/kg | Cn1ncc2cc(CN3CCC(OCc4cccc(C(F)(F)F)c4)CC3)ccc21 [Compound 9w] | 
25 | 83.2 mL/min/kg | 23.5 mL/min/kg | Fc1ccc(COC2CCN(Cc3cc4ccc(Cl)cc4[nH]3)CC2)cc1F [Compound 9y] | C0 (In vivo rat cassette PK): 36.9 ng/mL
26 | 71.5 mL/min/kg | 26.9 mL/min/kg | FC(F)(F)c1cccc(COC2CCN(Cc3cc4ccc(Cl)cc4[nH]3)CC2)c1 [Compound 9z] | 
27 | 287 mL/min/kg | 145 mL/min/kg | Cc1c(Cl)cccc1NC(=O)CN1CCC(OCc2ccc(F)c(F)c2)CC1 [Compound 11a] | Selectivity against the other dopamine receptors [4]: selective for D4; C0 (In vivo rat cassette PK): 91 ng/mL; clearance (In vivo rat cassette PK): 22 mL/min/kg
28 | 306 mL/min/kg | 49.5 mL/min/kg | Cc1cc(NC(=O)CN2CCC(OCc3ccc(F)c(F)c3)CC2)ccc1F [Compound 11d] | Mouse liver microsome stability [2]: moderately stable; Selectivity against the other dopamine receptors [4]: selective for D4; Mouse plasma stability (Mouse plasma stability): not stable; Plasma stability (footnote symbol in mPPB column) (Mouse plasma stability; mouse plasma): c; Human liver microsome stability [3]: moderately stable
